Structures can show the parent of a compound that is named as a salt.
What was measured:
Assay type in all cases: in vivo, rat
[1] = PCB 95 and OH-PCB tissue levels by GC-ECD
Procedure, shortened: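 Killed 4 h after last injection (~28 h post-PCB). Tissues homogenized with diatomaceous earth and extracted over Florisil. OH-PCBs analysed as methylated derivatives; splitless injection at 280°C; PCB 204 internal standard.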

CYP2B protein = experiment: Western blot analysis of CYP2B protein in liver and cortex microsomes; details: liver microsomes; 7 d exposure
[2] = Enantioselective analysis of PCB 95 in tissues; details: both experimental groups
[3] = both experimental groups dosed with PCB 95

SMILES | detection of OH-PCB metabolite in blood and liver [1, 3] | also measured
Oc1cc(Cl)c(Cl)c(-c2cc(Cl)ccc2Cl)c1Cl [5-95, 2,2′,3,5′,6-pentachlorobiphenyl-5-ol] | detected | detection of metabolite in adipose tissue [1, 3]: detected as a minor metabolite
Clc1ccc(Cl)c(-c2c(Cl)ccc(Cl)c2Cl)c1 [PCB 95, 2,2′,3,5′,6-Pentachlorobiphenyl] |  | hepatic CYP2B protein levels relative to vehicle controls (densitometry, normalized to GAPDH) (CYP2B protein): neither nicotine nor PCB 95 alone changed hepatic CYP2B levels; rank order of tissue EF values for PCB 95 [2]: blood (sample pooled across experimental groups) > liver > muscle (samples pooled within experimental groups) > cortex > adipose
Oc1cc(Cl)c(-c2c(Cl)ccc(Cl)c2Cl)cc1Cl [4′-95] | detected | 
Oc1cc(Cl)c(-c2cc(Cl)ccc2Cl)c(Cl)c1Cl [4-95, 2,2′,3,5′,6-pentachlorobiphenyl-4-ol] | detected | 
COc1c(Cl)cc(Cl)c(-c2cc(Cl)ccc2Cl)c1Cl [3-103, 3-Methoxy-2,2′,4,5′,6-pentachlorobiphenyl] | detected | 
COc1c(Cl)c(Cl)c(-c2cc(Cl)ccc2Cl)c(Cl)c1OC [4,5-95, 4,5-dimethoxy-2,2′,3,5′,6-pentachlorobiphenyl] | detected | 
CN1CCC[C@H]1c1cccnc1 [Nicotine, (−)-Nicotine hydrogen tartrate salt, reference compound] |  | effect of nicotine co-exposure on levels of the parent compound PCB 95 in tissues ([1]; nicotine 1 mg/kg/d s.c. 7 d plus PCB 95 6 mg/kg/d p.o., cortex, cerebellum, adipose, blood, liver, muscle): no effect
